pIC50: −log10 of the molar value.
Legend:
Rattus norvegicus [1] = assay: Toxicity in Sprague-Dawley rat assessed as incidence of mortality at 1 mg/kg, ig after 10 hrs; type: organism-based; parameters: dose 1 mg/kg, route intragastric; conditions: in vivo, po
Method in brief: (§1)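 Male SD rats dosed once at 1.0 mg/kg, iv bolus or intragastric, during the PK study. Dosing solution 0.5 mg/mL in 1% ethanol, 1% Tween80, 98% buffered saline. Animals observed for death and toxic reactions over 10 h. n = 4 per PK group.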

[2] = Tmax in Sprague-Dawley rat at 1 mg/kg, iv; type: ADME, organism-based; parameters: dose 1 mg/kg, route intravenous; conditions: in vivo
Method in brief: (§2)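 Male SD rats given single 1.0 mg/kg iv bolus of solution (0.5 mg/mL) in 1% ethanol, 1% Tween80, 98% buffered saline. Heparinized blood samples (n = 4) centrifuged 4000 rpm, 5 min, 4 °C; plasma concentrations used to derive PK parameters.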

[3] = Systemic clearance in Sprague-Dawley rat at 1 mg/kg, iv; type: ADME, organism-based; parameters: dose 1 mg/kg, route intravenous; conditions: in vivo; method in brief: as §2
[4] = Apparent volume of distribution in Sprague-Dawley rat at 1 mg/kg, iv; type: ADME, organism-based; parameters: dose 1 mg/kg, route intravenous; conditions: in vivo, read-out: Vz; method in brief: as §2
[5] = Cmax in Sprague-Dawley rat at 1 mg/kg, iv; type: ADME, organism-based; parameters: dose 1 mg/kg, route intravenous; conditions: in vivo; method in brief: as §2
HL-60 = assay: Cytotoxicity against human HL60 cells after 72 hrs by MTT assay; type: functional, cell-based; conditions: HL-60, 72 h
Method in brief: (§3)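 MTT growth assay: 3000 cells per well seeded, after 24 h exposed to 10 drug concentrations for 72 h, then MTT (5 mg/mL stock) 4 h at 37 °C. Formazan dissolved in DMSO, absorbance at 540 nm. Points in triplicate; IC50 is mean of at least three independent determinations. Cells grown at 37 °C, 5% CO2 with FBS.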

PC-3 = assay: Cytotoxicity against human PC3 cells after 72 hrs by MTT assay; type: functional, cell-based; conditions: PC-3, 72 h; method in brief: as §3
Rattus norvegicus [6] = assay: Toxicity in Sprague-Dawley rat assessed as incidence of mortality at 1 mg/kg, iv after 10 hrs; type: organism-based; parameters: dose 1 mg/kg, route intravenous; conditions: in vivo; method in brief: as §1
[7] = Mean residence time (0-t) in Sprague-Dawley rat at 1 mg/kg, iv; type: ADME, organism-based; parameters: dose 1 mg/kg, route intravenous; conditions: in vivo; method in brief: as §2
[8] = Terminal half life in Sprague-Dawley rat at 1 mg/kg, iv; type: ADME, organism-based; parameters: dose 1 mg/kg, route intravenous; conditions: in vivo; method in brief: as §2
SW480 = assay: Cytotoxicity against human SW480 cells after 72 hrs by MTT assay; type: functional, cell-based; conditions: SW480, 72 h; method in brief: as §3
[9] = AUC (0-t) in Sprague-Dawley rat at 1 mg/kg, iv; type: ADME, organism-based; parameters: dose 1 mg/kg, route intravenous; conditions: plasma; method in brief: as §2
BXPC-3 = assay: Cytotoxicity against human BxPC3 cells after 72 hrs by MTT assay; type: functional, cell-based; conditions: BXPC-3, 72 h; method in brief: as §3
[10] = Inhibition of human 20S proteasome chymotrypsin-like activity by fluorimetric assay; conditions: read-out: IC50
Method in brief: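 Human 20S proteasome preincubated with test compound, then Suc-Leu-Leu-Val-Tyr-AMC hydrolysis monitored 1 h at 37 °C by fluorescence (excitation 360 nm, 465 nm). Buffer pH 7.5: 20 mM Tris, 1 mM DTT, 10% glycerol, 0.02% (w/v) SDS; DMSO 3% (v/v) final. IC50 from five concentrations, each in duplicate; bortezomib standard.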

SK-OV-3 = assay: Cytotoxicity against human SKOV3 cells after 72 hrs by MTT assay; type: functional, cell-based; conditions: SK-OV-3, 72 h; method in brief: as §3
[11] = Cytotoxicity against human RPMI18226 cells after 72 hrs by MTT assay; type: functional, cell-based; conditions: RPMI18226, 72 h; method in brief: as §3
A549 = assay: Cytotoxicity against human A549 cells after 72 hrs by MTT assay; type: functional, cell-based; conditions: A549, 72 h; method in brief: as §3
HepG2 = assay: Cytotoxicity against human HepG2 cells after 72 hrs by MTT assay; type: functional, cell-based; conditions: HepG2, 72 h; method in brief: as §3

In the case of `CC(C)C[C@H](NC(=O)CC(NC(=O)c1ccc2ccccc2c1)c1cccc(F)c1)B(O)O` (stereo partly drawn), the Activity (Rattus norvegicus [1]) was “Non-toxic”, the Tmax [2] was 1.8 min and the clearance [3] was 9.6 mL/min/kg. It also gave a Vd [4] of 3.9 L/kg, a Cmax [5] of 5790 ng/mL and a pIC50 (HL-60) of 6.28. The pIC50 (PC-3) was 5.52, the Activity (Rattus norvegicus [6]) was “Non-toxic” and the MRT last [7] was 1.4 h. For the same molecule, the half-life [8] was 4.5 h, the pIC50 (SW480) was 5.62 and the AUC(0-t) [9] was 1710 ng·h/mL. It also gave a pIC50 (BXPC-3) of 5.45, a pIC50 [10] of 8.52 and a pIC50 (SK-OV-3) of 5.06. For the same molecule, the pIC50 [11] was 6.48, the pIC50 (A549) was 5.69 and the pIC50 (HepG2) was 5.16.

— ChEMBL document CHEMBL1629441, “Synthesis, in vitro and in vivo biological evaluation, and comprehensive understanding of structure-activity relationships of dipeptidyl boronic acid proteasome inhibitors constructed from β-amino acids” (J Med Chem, 2010)
